Measurements: ChEMBL document CHEMBL4689842, “EUbOPEN Chemogenomics Library wave 1” (2021)
“And” between values parts separate entries of the source, which are not always exact repeats. Equal entries are not always repeated.

Test system: HEK-293T
Assay: Multiplex assay against HEK293T;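 as to Population Tubulin-Different-Phenotype (%): share of the cells with healthy nuclei that show this phenotype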
Format: toxicity, cell-based
Settings: human, 10 µM, compound concentration 10 uM
Outline: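 Cells stained live at seeding with Hoechst33342, BioTracker Green Microtubule Cytoskeleton Dye, MitoTracker Red and Annexin V Alexa Fluor 680 were imaged on a CQ1 microscope at 37°C and 5% CO2 after compound addition. Their classification by CellPathfinder machine-learning gating ran from Hoechst high-intensity objects versus normal cells, to healthy, pyknosed or fragmented nuclei among normal cells, to mitotic or apoptotic among pyknosed cells. Tubulin, mitochondrial-mass and membrane-permeability phenotypes are per cents of healthy-nucleus cells.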

Question: Which results are given for `Cc1sc2c(c1C)C(c1ccc(Cl)cc1)=N[C@@H](CC(=O)OC(C)(C)C)c1nnc(C)n1-2`?
Answer: Population Apoptotic (%) (12 h, replicate 1): 16% and 17%; Population Fragmented Nuclei (%) (12 h, replicate 1): 19% and 13%; Population Healthy Nuclei (%) (12 h, replicate 1): 65% and 71%; Population Hoechst High Intensity Objects (%) (12 h, replicate 1): 14% and 8%; Population Membrane Permeable-Phenotype (%) (12 h, replicate 1): 3%; Population Mitochondria Different-Phenotype (%) (12 h, replicate 1): 6% and 5%; Population Mitotic Cells (%) (12 h, replicate 1): 83% and 82%; Population Normal (%) (12 h, replicate 1): 85% and 91%; Population Pyknosed Nuclei (%) (12 h, replicate 1): 15%; Population Tubulin-Different-Phenotype (%) (12 h, replicate 1): 2%; Total Cell Count (12 h, replicate 1): 561 and 772; Population Apoptotic (%) (12 h, replicate 2): 6% and 3%; Population Fragmented Nuclei (%) (12 h, replicate 2): 14% and 12%; Population Healthy Nuclei (%) (12 h, replicate 2): 79%; Population Hoechst High Intensity Objects (%) (12 h, replicate 2): 3% and 4%; Population Membrane Permeable-Phenotype (%) (12 h, replicate 2): 0%; Population Mitochondria Different-Phenotype (%) (12 h, replicate 2): 10% and 11%; Population Mitotic Cells (%) (12 h, replicate 2): 93% and 96%; Population Normal (%) (12 h, replicate 2): 96% and 95%; Population Pyknosed Nuclei (%) (12 h, replicate 2): 5% and 7%; Population Tubulin-Different-Phenotype (%) (12 h, replicate 2): 0%; Total Cell Count (12 h, replicate 2): 1959 and 1675; Population Apoptotic (%) (24 h, replicate 1): 16% and 12%; Population Fragmented Nuclei (%) (24 h, replicate 1): 17% and 9%; Population Healthy Nuclei (%) (24 h, replicate 1): 70% and 80%; Population Hoechst High Intensity Objects (%) (24 h, replicate 1): 11% and 10%; Population Membrane Permeable-Phenotype (%) (24 h, replicate 1): 1%; Population Mitochondria Different-Phenotype (%) (24 h, replicate 1): 7% and 3%; Population Mitotic Cells (%) (24 h, replicate 1): 84% and 87%; Population Normal (%) (24 h, replicate 1): 88% and 89%; Population Pyknosed Nuclei (%) (24 h, replicate 1): 11% and 10%; Population Tubulin-Different-Phenotype (%) (24 h, replicate 1): 2% and 1%; Total Cell Count (24 h, replicate 1): 472 and 770; Population Apoptotic (%) (24 h, replicate 2): 5%; Population Fragmented Nuclei (%) (24 h, replicate 2): 19% and 20%; Population Healthy Nuclei (%) (24 h, replicate 2): 76% and 75%; Population Hoechst High Intensity Objects (%) (24 h, replicate 2): 5%; Population Membrane Permeable-Phenotype (%) (24 h, replicate 2): 0%; Population Mitochondria Different-Phenotype (%) (24 h, replicate 2): 5%; Population Mitotic Cells (%) (24 h, replicate 2): 94%; Population Normal (%) (24 h, replicate 2): 94%; Population Pyknosed Nuclei (%) (24 h, replicate 2): 4% and 3%; Population Tubulin-Different-Phenotype (%) (24 h, replicate 2): 0%; Total Cell Count (24 h, replicate 2): 1813 and 2044
